# Data: ChEMBL document CHEMBL1132401, “Glycosylation of fluoroquinolones through direct and oxygenated polymethylene linkages as a sugar-mediated active transport system for antimicrobials” (1999)
# How the values were obtained:
# Staphylococcus aureus [1] = experiment: Minimum concentration required to prevent the growth of multiply resistant (MRSA) and cipro resistant (Cipro-R) Staphylococcus aureus strain A2043; format: functional
# Summary of the method: (§1)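 Agar dilution susceptibility testing per NCCLS guidelines against resistant clinical isolates, with nonresistant ATCC stock strains run as controls. Plates were read at 19–24 h of incubation. MIC reported in µg/mL.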
# [2] = tested on: Staphylococcus epidermidis; experiment: Minimum concentration required to prevent the growth of multiply resistant Staphylococcus epidermidis (MRSE) and cipro resistant (Cipro-R) coag.-neg. Staph. A0247; format: functional; summary of the method: as §1
# Pseudomonas aeruginosa [3] = experiment: Minimum concentration required to prevent the growth of Pseudomonas aeruginosa strain 28245; format: functional
# Summary of the method: (§2)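 Agar dilution susceptibility testing per NCCLS guidelines, covering clinical isolates (including resistant phenotypes) and nonresistant ATCC stock strains as controls. Plates read after 19–24 h of incubation. MIC reported in μg/mL.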
# Staphylococcus aureus [4] = experiment: Minimum concentration required to prevent the growth of multiply resistant (MRSA) and cipro resistant (Cipro-R) Staphylococcus aureus strain A2800; format: functional; summary of the method: as §1
# Listeria monocytogenes [5] = experiment: Minimum concentration required to prevent the growth of Listeria monocytogenes strain A0183; format: functional; summary of the method: as §2
# Escherichia coli [6] = experiment: Minimum concentration required to prevent the growth of cipro resistant (Cipro-R) Escherichia coli strain A3228; format: functional; summary of the method: as §2
# Pseudomonas aeruginosa [7] = experiment: Minimum concentration required to prevent the growth of Pseudomonas aeruginosa strain 28215; format: functional; details: Pseudomonas aeruginosa; read-out: MIC; summary of the method: as §2
# Staphylococcus aureus [8] = experiment: Minimum concentration required to prevent the growth of multiply resistant (MRSA) Staphylococcus aureus strain A0171; format: functional; summary of the method: as §1
# [9] = tested on: Staphylococcus epidermidis; experiment: Minimum concentration required to prevent the growth of multiply resistant Staphylococcus epidermidis (MRSE) coag.-neg. Staph. A0245; format: functional; summary of the method: as §1
# [10] = tested on: Staphylococcus epidermidis; experiment: Minimum concentration required to prevent the growth of multiply resistant Staphylococcus epidermidis (MRSE) and cipro resistant (Cipro-R) coag.-neg. Staph. A0248; format: functional; summary of the method: as §1
# Enterococcus faecalis [11] = experiment: Minimum concentration required to prevent the growth of nonresistant stock strain Enterococcus faecalis 29212 from American Type Culture Collection (ATCC); format: functional; summary of the method: as §1
# Escherichia coli [12] = experiment: Minimum concentration required to prevent the growth of cipro resistant (Cipro-R) Escherichia coli strain AA; format: functional; details: Escherichia coli; read-out: MIC; summary of the method: as §2
# Escherichia coli [13] = experiment: Minimum concentration required to prevent the growth of cipro resistant (Cipro-R) Escherichia coli strain A3529; format: functional; details: Escherichia coli; read-out: MIC; summary of the method: as §2
# Enterococcus faecalis [14] = experiment: Minimum concentration required to prevent the growth of vancomycin resistant (VanA) Enterococcus faecalis strain A0402; format: functional; details: Enterococcus faecalis; read-out: MIC; summary of the method: as §1
# Enterococcus faecium [15] = experiment: Minimum concentration required to prevent the growth of vancomycin resistant (VanA) Enterococcus faecium strain A2320; format: functional; summary of the method: as §1
# Enterococcus faecium [16] = experiment: Minimum concentration required to prevent the growth of vancomycin resistant (VanB) Enterococcus faecium strain A0803; format: functional; summary of the method: as §1
# Klebsiella pneumoniae = experiment: Minimum concentration required to prevent the growth of cipro resistant (Cipro-I) Klebsiella pneumoniae strain AM; format: functional; summary of the method: as §1
# Listeria monocytogenes [17] = experiment: Minimum concentration required to prevent the growth of Listeria monocytogenes strain A0182; format: functional; summary of the method: as §2
# Staphylococcus aureus [18] = experiment: Minimum concentration required to prevent the growth of multiply resistant (MRSA) Staphylococcus aureus strain A0170; format: functional; summary of the method: as §1
# [19] = tested on: Staphylococcus epidermidis; experiment: (§3) Minimum concentration required to prevent the growth of multiply resistant Staphylococcus epidermidis (MRSE) coag.-neg. Staph. A0244; format: functional; summary of the method: as §1
# Enterococcus faecium [20] = experiment: Minimum concentration required to prevent the growth of vancomycin resistant (VanB) Enterococcus faecium strain A1087; format: functional; summary of the method: as §1
# Enterococcus faecalis [21] = experiment: Minimum concentration required to prevent the growth of vancomycin resistant (VanA) Enterococcus faecalis strain A0401; format: functional; summary of the method: as §1
# Enterococcus faecalis [22] = experiment: Minimum concentration required to prevent the growth of high level gentamicin and beta- lactamase resistant (HLGR, BLA+) Enterococcus faecalis strain A0090; format: functional; summary of the method: as §1
# Enterococcus faecalis [23] = experiment: Minimum concentration required to prevent the growth of high level gentamicin and beta- lactamase resistant (HLGR, BLA+) Enterococcus faecalis strain A0089; format: functional; summary of the method: as §1
# Klebsiella oxytoca = experiment: Minimum concentration required to prevent the growth of cipro resistant (Cipro-R) Klebsiella oxytoca strain A3530
# Enterococcus faecalis [24] = experiment: Minimum concentration required to prevent the growth of nonresistant stock strain Enterococcus faecalis 51299 from American Type Culture Collection (ATCC); format: functional; details: Enterococcus faecalis; read-out: MIC; summary of the method: as §1
# Enterococcus faecium [25] = experiment: Minimum concentration required to prevent the growth of vancomycin resistant (VanA) Enterococcus faecium strain A1745; format: functional; summary of the method: as §1
# Escherichia coli [26] = experiment: Minimum concentration required to prevent the growth of nonresistant stock Escherichia coli strain 25922 from American Type Culture Collection (ATCC); format: functional; details: ATCC25922; summary of the method: as §2
# Enterococcus faecium [27] = experiment: Minimum concentration required to prevent the growth of nonresistant stock strain Enterococcus faecium 19434 from American Type Culture Collection (ATCC); format: functional; summary of the method: as §2
# Enterococcus faecalis [28] = experiment: Minimum concentration required to prevent the growth of vancomycin resistant (VanB) Enterococcus faecalis strain A1079; format: functional; summary of the method: as §1
# Enterococcus faecalis [29] = experiment: Minimum concentration required to prevent the growth of vancomycin resistant (VanB) Enterococcus faecalis strain A1081; format: functional; summary of the method: as §1
# Staphylococcus aureus [30] = experiment: Minimum concentration required to prevent the growth of nonresistant stock strain Staphylococcus aureus 29213 from American Type Culture Collection (ATCC)
# Staphylococcus aureus [31] = experiment: as above; remark: listed apart in the source
# [32] = tested on: Staphylococcus epidermidis; experiment: as §3
# [33] = Listeria monocytogenes, read-out: MIC
# [34] = Staphylococcus aureus, read-out: MIC
# [35] = Staphylococcus epidermidis, read-out: MIC
# [36] = Enterococcus faecium, read-out: MIC
# [37] = Klebsiella pneumoniae, read-out: MIC
# [38] = Enterococcus faecalis, read-out: MIC
SMILES,MIC (Listeria monocytogenes [5]; [33]) [µg/mL],MIC (Staphylococcus aureus [8]; [34]) [µg/mL],"MIC [9, 35] [µg/mL]",MIC (Enterococcus faecalis [11]) [µg/mL],MIC (Enterococcus faecalis [14]) [µg/mL],MIC (Enterococcus faecium [16]; [36]) [µg/mL],MIC (Klebsiella pneumoniae; [37]) [µg/mL],MIC (Listeria monocytogenes [17]; [33]) [µg/mL],MIC (Staphylococcus aureus [18]; [34]) [µg/mL],MIC (Enterococcus faecium [20]; [36]) [µg/mL],MIC (Enterococcus faecalis [21]; [38]) [µg/mL],MIC (Enterococcus faecalis [22]) [µg/mL],MIC (Enterococcus faecalis [23]; [38]) [µg/mL],MIC (Enterococcus faecalis [24]) [µg/mL],MIC (Enterococcus faecium [27]; [36]) [µg/mL],MIC (Enterococcus faecalis [28]) [µg/mL],MIC (Enterococcus faecalis [29]; [38]) [µg/mL],also measured
O=C(O)c1cn(C2CC2)c2cc(N3CCN(C4OC(CO)C(O)C(O)C4O)CC3)c(F)cc2c1=O (stereo in doubt; form 1),2,0.5,0.5,1,2,4,2,2,0.5,4,2,1,2,0.5,8,1,0.5,"MIC (Staphylococcus aureus [1]): > 32 µg/mL; MIC [2]: > 32 µg/mL; MIC (Pseudomonas aeruginosa [3]): 1 µg/mL; MIC (Staphylococcus aureus [4]): > 32 µg/mL; MIC (Escherichia coli [6]): > 32 µg/mL; MIC (Pseudomonas aeruginosa [7]): 0.25 µg/mL; MIC [10]: > 32 µg/mL; MIC (Escherichia coli [12]): 8 µg/mL; MIC (Escherichia coli [13]): 32 µg/mL; MIC (Enterococcus faecium [15]): > 32 µg/mL; MIC [19, 35]: 1 µg/mL; MIC (Klebsiella oxytoca): 8 µg/mL; MIC (Enterococcus faecium [25]): > 32 µg/mL; MIC (Escherichia coli [26]): < 0.03 µg/mL"
Cl.O=C(O)c1cn(C2CC2)c2cc(N3CCNCC3)c(F)cc2c1=O [CIPROFLOXACIN HYDROCHLORIDE],1,0.5,0.5,1,1,2,2,1,0.25,4,2,1,2,1,8,1,0.5,"MIC (Pseudomonas aeruginosa [3]; Pseudomonas aeruginosa, read-out: MIC): 1 µg/mL; MIC (Staphylococcus aureus [30]): 0.5 µg/mL; MIC (Listeria monocytogenes [5]): 1 µg/mL; MIC (Staphylococcus aureus [31]): 0.5 µg/mL; MIC (Staphylococcus aureus [8]): 0.5 µg/mL; MIC [9]: 0.5 µg/mL; MIC [32]: 1 µg/mL; MIC (Enterococcus faecium [16]): 2 µg/mL; MIC (Klebsiella pneumoniae): 2 µg/mL; MIC (Listeria monocytogenes [17]): 1 µg/mL; MIC (Staphylococcus aureus [18]): 0.5 µg/mL; MIC [19]: 1 µg/mL; MIC (Enterococcus faecium [20]): 4 µg/mL; MIC (Enterococcus faecalis [21]): 1 µg/mL; MIC (Enterococcus faecalis [23]): 1 µg/mL; MIC (Enterococcus faecium [27]): 8 µg/mL; MIC (Enterococcus faecalis [29]): 0.5 µg/mL"
